Assay results published in PubChem BioAssay AID588705 (Broad Institute, 2011).
Calls of active or inactive are those of the source. How the calls were made is not given here.

tested on: not listed separately; assay: MDA-MB-231 breast cancer cell cytotoxicity, dose response, CellTiter-Glo luminescence, dry powder (AID 588705); details: MDA-MB-231 viability, CellTiter-Glo luminescence, 72 h
How it was run: (§1)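 Assay system: MDA231 (MDA-MB-231) human breast cancer cell line; Input: 1000 cells/well; Medium: serum-free DMEM/MEGM screening medium with hydrocortisone, insulin, EGF, BPE; Schedule: compound added 24 h post-seeding, then 72 h exposure; Measured by: CellTiter-Glo luminescence for cell viability; Control set: DMSO-only negative control wells.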

For `O=C(N/N=C/c1ccc[nH]1)c1cc2ccccc2o1`, the outcome was “inactive”.

tested on: MDA-MB-231 viability, CellTiter-Glo luminescence, 72 h; assay: as above; details: not given
How it was run: as §1

In order of rising AC50:
1. O=C(COc1c(Cl)cc(Cl)cc1Cl)N/N=C/c1ccc[nH]1  2.81 µM
2. O=C(COc1cc(Cl)ccc1Cl)N/N=C/c1ccc[nH]1  7.24 µM
3. CC(C)(C)c1ccc2c(c1)OC(C(=O)N/N=C/c1ccc[nH]1)CO2 (configuration not stated)  14.7 µM
4. Cc1cc(Cl)ccc1OCC(=O)N/N=C/c1ccc[nH]1  16.7 µM
5. O=C(COc1ccc(Cl)cc1Cl)N/N=C/c1cnc[nH]1  31.6 µM
6. O=C(COc1ccc(Cl)cc1Cl)N/N=C/c1ccc[nH]1  47.6 µM
